Assay outcomes: PubChem, several laboratories
Diaphorase act: diaphorase activation or chemical reduction counter-screen; Diaphorase/resazurin coupled assay, resorufin fluorescence, 16 min; active compounds read high; 1 = vehicle wells, 0 = NADH-free wells; activation factor at 20 µM; hit rate 0.005% among 190,000; AID 1229;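 active = diaphorase activity raised at least twofold by the compound at 20 µM; inactive = activation factor below 2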
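test system = bacterial diaphorase enzyme (C. kluyveri) | quantity = enzyme 0.07 U/mL final | reagent = NADH substrate 0.114 mM plus resazurin dye 0.1 mM, final | incubation = 16 min enzyme reaction, ambient temperature | buffer or medium = HEPES pH 7.4 buffer with MgCl2 and Tween 20 | signal = fluorescence of resorufin, 544 nm excitation, 590 nm emission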
WT yeast gro inh: growth inhibition of WT yeast, mitochondrial fusion screen; hit rate 2.1% among 190,000; inhibition, % at 10 µM; mitochondrial fusion phenotypic screen, WT strain; AID 1362; in the data active = inhibition above about 58%; tested in S. cerevisiae
G6PDH CS: inhibits Leuconostoc G6PDH, flagging false hits in G6PDH-based assays | Purified L. mesenteroides G6PDH, diaphorase/resazurin coupled fluorescence, 45 min | inhibition, % at 5 µM | hit rate 0.12% among 200,000
Lmaj promast: Leishmania major promastigote growth inhibition. Leishmania major promastigotes, resazurin fluorescence viability. hit rate 9% among 200,000. inhibition, % at 10 µM;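 note: promastigotes grown with compound for 44 hours at 28 °C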
Diaphorase inh: diaphorase inhibition or chemical oxidation counter-screen | diaphorase resazurin-to-resorufin fluorescence, NADH, 16 min; bacterial (C. kluyveri) enzyme, not human | inhibition, % at 20 µM | hit rate 0.69% among 190,000;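 active = primary screen inhibition at 20 µM above a set limit, cut at about 50% in these data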;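 note: plate controls were DMSO with full reaction for no effect and wells lacking NADH for full effect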
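Test system: bacterial diaphorase enzyme (C. kluyveri); Quantity: 0.14 U/mL diaphorase, enzyme working solution; Times: reaction incubation of 16 min at room temperature; Measured by: fluorescence of resorufin formed from resazurin, Ex 544/Em 590 nm; Benchmarks: positive control minus NADH, DMSO neutral control.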
* marks the source's active call; other numbers are inactive results. The list is not random: actives were taken first. Their share in the collection is about 11%. Cut-off read from the data, not from the text of the source, unless noted: active = inhibition above about 50%; inactive = the rest.

How did CCOc1ccc2ccccc2c1/C=N/NC(=O)CC1(C)OCCCO1 do in these assays?
Diaphorase act: 1; WT yeast gro inh: 3.5; G6PDH CS: 0.0; Lmaj promast: -6.8; Diaphorase inh: 4.3

Results for COc1ccc2c(c1)[nH]c1c(=O)n(CCCn3ccnc3)cnc12 ?
Diaphorase act: 1; G6PDH CS: 5.7; Lmaj promast: 5.8; Diaphorase inh: -1.9

How did COc1ccc(C2(O)CC3CCC(C2)N3c2cc(C)nc(-c3ccccc3)n2)cc1 (stereo not drawn) do in these assays?
Diaphorase act: 0.8; WT yeast gro inh: 31.2; G6PDH CS: -1.0; Lmaj promast: 63.3*; Diaphorase inh: 18.2

Results for COC(=O)c1nnn(CC(=O)Nc2cccc(OC)c2)c1C(=O)OC ?
Diaphorase act: 1.1; WT yeast gro inh: -10.3; G6PDH CS: -1.2; Lmaj promast: -3.2; Diaphorase inh: -7.8

Results for CCC(C)NC(=S)Nc1ccc2nc(N3CCN(CC)CC3)cc(C)c2c1 (stereo not drawn) ?
Diaphorase act: 1; WT yeast gro inh: -16.0; G6PDH CS: 2.5; Lmaj promast: 94.2*; Diaphorase inh: -2.7

What do the screens show for `O=[N+]([O-])c1ccc(C[n+]2cccc3ccccc32)cc1`?
Diaphorase act: 0.9; WT yeast gro inh: 2.0; G6PDH CS: 8.0; Lmaj promast: -1.9; Diaphorase inh: 10.3

What do the screens show for `CC(=O)Nc1ccc2nc(NC(=O)COc3ccccc3C)sc2c1`?
Diaphorase act: 1; WT yeast gro inh: 8.6; G6PDH CS: 6.3; Lmaj promast: 8.9; Diaphorase inh: -1.3

How did NC(=O)CCS(=O)(=O)c1ccc(Cl)cc1 do in these assays?
Diaphorase act: 1; WT yeast gro inh: -1.9; G6PDH CS: 13.7; Lmaj promast: -6.3; Diaphorase inh: 4.1

What do the screens show for `COc1ccc(CCC(=O)N2CCCSC2=Nc2ccc(C(C)=O)cc2)cc1`?
Diaphorase act: 0.9; WT yeast gro inh: -5.6; G6PDH CS: 26.7; Lmaj promast: 97.8*; Diaphorase inh: 7.7

Results for O=C(C1CCCO1)N1CCN(Cc2c(O)ccc3ccccc23)CC1 (stereo not drawn) ?
Diaphorase act: 0.4; WT yeast gro inh: -1.2; G6PDH CS: 22.4; Lmaj promast: -2.1; Diaphorase inh: 56.3*

What do the screens show for `O/N=C/c1ccc(OCc2ccccc2)c(Br)c1`?
Diaphorase act: 0.8; WT yeast gro inh: 54.4; G6PDH CS: -1.5; Lmaj promast: 57.1*; Diaphorase inh: 19.6

Results for O=C(Nc1cc(Cl)cc(Cl)c1)C(c1ccccc1)N1CCCCC1 (stereo not drawn) ?
Diaphorase act: 0.9; WT yeast gro inh: 65.7*; G6PDH CS: 7.0; Lmaj promast: 10.4; Diaphorase inh: 7.8

What do the screens show for `COc1ccc(COc2cc(-c3cccc(OC)c3)nc3ccc(NC(=O)c4cccnc4)cc23)cc1`?
Diaphorase act: 0.9; WT yeast gro inh: 17.6; G6PDH CS: 10.5; Lmaj promast: 99.9*; Diaphorase inh: 13.9

How did O=C(N/N=C/c1ccc2c(c1)OCO2)c1cc(-c2ccccc2Cl)nc2ccccc12 do in these assays?
Diaphorase act: 0.7; WT yeast gro inh: 36.1; G6PDH CS: -2.6; Lmaj promast: 55.9*; Diaphorase inh: 30.8

Results for CCOc1ccc2[nH]c3c(N4CCN(c5ccccn5)CC4)ncnc3c2c1 ?
Diaphorase act: 0.9; WT yeast gro inh: 43.3; G6PDH CS: -38.6; Lmaj promast: 27.7; Diaphorase inh: 11.4

What do the screens show for `COc1ccc(C(=O)/C=C/c2cc(OC)c(O)c(OC)c2)c(F)c1`?
Diaphorase act: 0.5; WT yeast gro inh: 17.1; G6PDH CS: 37.7; Lmaj promast: 89.8*; Diaphorase inh: 45.1

How did COc1cccc(-c2cc(C(=O)NCCCn3ccnc3)c3ccccc3n2)c1 do in these assays?
Diaphorase act: 1; WT yeast gro inh: 13.1; G6PDH CS: 9.2; Lmaj promast: 41.5; Diaphorase inh: 0.2

Results for Cc1ccc(-c2nc(NC(=O)CSc3nnc4scc(-c5ccccc5)n34)ns2)cc1 ?
WT yeast gro inh: 7.3

How did COC(=O)C(NC(=O)CSc1nc(N)cc(=O)[nH]1)c1ccccc1 (stereo not drawn) do in these assays?
Diaphorase act: 0.9; WT yeast gro inh: 3.7; G6PDH CS: 2.5; Lmaj promast: -10.5; Diaphorase inh: 8.5

Results for CC1OC2(OC1C)C(=O)Nc1ccccc12 (stereo not drawn) ?
Diaphorase act: 1; WT yeast gro inh: -20.6; G6PDH CS: 5.0; Lmaj promast: -0.9; Diaphorase inh: 0.8

How did COc1ccc(-c2nnc(N3CCC(C)CC3)c3ccccc23)cc1 do in these assays?
Diaphorase act: 0.9; WT yeast gro inh: 11.8; G6PDH CS: -5.0; Lmaj promast: -6.2; Diaphorase inh: 11.0

What do the screens show for `COc1ccccc1C(=O)Nc1ccc(N2CCN(S(C)(=O)=O)CC2)cc1`?
Diaphorase act: 0.8; WT yeast gro inh: 8.7; G6PDH CS: 1.6; Lmaj promast: 56.1*; Diaphorase inh: 19.7

How did CCc1ccc(-n2c(SCc3c(C)noc3C)nnc2-c2ccncc2)cc1 do in these assays?
Diaphorase act: 0.9; WT yeast gro inh: -6.7; G6PDH CS: -1.2; Lmaj promast: 72.0*; Diaphorase inh: 12.3

What do the screens show for `COc1cc(C(=O)NCC(c2cccnc2)N2CCN(c3ccc(F)cc3)CC2)cc(OC)c1OC` (stereo not drawn)?
Diaphorase act: 1; WT yeast gro inh: -10.6; G6PDH CS: 2.5; Lmaj promast: 77.6*; Diaphorase inh: 2.4

How did CC(=O)Nc1ccc(Oc2ncccn2)c(Cl)c1 do in these assays?
Diaphorase act: 0.9; WT yeast gro inh: -4.2; G6PDH CS: 0.0; Lmaj promast: -5.5; Diaphorase inh: 6.3

Results for COc1ccc(C)cc1NC(=O)C(Sc1nnnn1C)c1ccccc1 (stereo not drawn) ?
Diaphorase act: 0.8; WT yeast gro inh: -6.4; G6PDH CS: 0.4; Lmaj promast: 0.5; Diaphorase inh: 18.7

What do the screens show for `O=C1CC(=O)N(CCc2ccc(F)cc2)C(=O)N1`?
Diaphorase act: 0.9; WT yeast gro inh: -4.6; G6PDH CS: 5.9; Lmaj promast: -3.9; Diaphorase inh: 12.0

Results for OC1(c2cccc(C(F)(F)F)c2)CCN(c2ncnc3c2[nH]c2ccccc23)CC1 ?
WT yeast gro inh: 84.8*; Lmaj promast: 98.3*

What do the screens show for `CN1CCCN(S(=O)(=O)c2cccc(Cl)c2Cl)CC1`?
Diaphorase act: 1; WT yeast gro inh: -16.9; G6PDH CS: 7.6; Lmaj promast: 71.6*; Diaphorase inh: -2.0

What do the screens show for `CCN1CCN(c2cc(C)c3cc(NC(=S)N4CCOCC4)ccc3n2)CC1`?
Diaphorase act: 1.1; WT yeast gro inh: 3.6; G6PDH CS: -1.5; Lmaj promast: 21.9; Diaphorase inh: -14.5
